# From PubChem
# The entries come from a sample that favours hits as a whole.
# 697 NFkB inh = inhibitors of PMA/ionomycin-induced NF-kB reporter, 697 cells, primary screen, B-cell NF-kB inhibitor project, cell-based, luminescence, uHTS. 697 B-cell NF-kB luciferase reporter, 16 h. hit rate 0.33% among 330,000. inhibition, % at 4 µM. AID 435022, 2010; in the data active means inhibition above about 35%
# UPR XBP1 act = activators of adaptive XBP1 UPR arm, primary screen, cell-based, CHO-XBP1 luciferase reporter, luminescence, uHTS; hit rate 0.33% among 330,000; IRE1-XBP1 UPR activation; percent of tunicamycin response, DMSO as zero; activation, % at 20 µM; AID 463104, 2010;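 active means versus positive control, 20 µM dose yields 30% or more activation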;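 further: 100% = tunicamycin at 10 µg/mL and 0% = DMSO only wells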
#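 Material: CHO cell line with stable XBP1 luciferase reporter; buffer or medium: F12 medium containing 10% fetal bovine serum; compound: single point, 20 µM final compound, 1% DMSO; incubation: 6 h treatment, 37 °C; measured by: glow luminescence from Steady-Glo reagent; evaluation: activation, % of tunicamycin; control set: tunicamycin high, DMSO low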
# UPR CHOP act = activators of apoptotic CHOP UPR arm, primary screen, cell-based, CHO-CHOP luciferase reporter, luminescence, uHTS | UPR activation; percent of tunicamycin response over DMSO baseline | activation, % at 10 µM | hit rate 0.34% among 330,000;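 active means at 10 µM dose, activation of 40% or more, normalized to positive control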;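 further: 100% = tunicamycin at 10 µg/mL and 0% = DMSO alone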
#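 System: CHO CHOP reporter cells. Amount: 500 cells per well. Buffer or medium: F12 medium, 10% FBS. Compound dosing: one dose, 10 µM in 0.5% DMSO. Incubation: 6 h compound exposure at 37 °C after overnight seeding. Technique: Steady-Glo luciferase luminescence. Benchmarks: tunicamycin and DMSO controls.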
# CHOP inhibitor = inhibitors of CHOP promoter induction, primary screen, cell-based, unfolded protein response, luciferase reporter | AID 2732, 2010 | inhibition, % at 10 µM | hit rate 3.8% among 220,000 | CHO-K1 CHOP-promoter luciferase, tunicamycin-induced, 15-18 h;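 active means compounds that reduced the stress-induced luciferase reporter signal by more than about 70% of percent inhibition, limit read from the data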;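 further: 0% = tunicamycin plus vehicle and 100% = wells without tunicamycin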
# Jurkat NFkB inh = inhibitors of induced NF-kB luciferase reporter, primary screen, TCR NF-kB activation inhibitor project, cell-based, luminescence, uHTS; hit rate 0.53% among 330,000; Jurkat, PMA/ionomycin-induced NF-kB luciferase reporter; inhibition, % at 4 µM; AID 435003, 2010; in the data active means inhibition above about 50%
# Jurkat NFkB conf = PMA/ionomycin-induced NF-kB reporter inhibitors, Jurkat retest, confirmation, T-cell NF-kB inhibitor project, cell-based, luminescence, single concentration. shares compounds with Jurkat NFkB inh. Jurkat NF-kB luciferase, 16 h. inhibition, % at 4 µM. hit rate 27% among 2,700. AID 435020, 2010;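 active means inhibition reaching about 45% at 4 µM in either replicate, limit read from the data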;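 further: plate controls were PMA/ionomycin stimulated DMSO wells for no effect and unstimulated DMSO wells for full effect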
# 697 NFkB conf = PMA/ionomycin-induced NF-kB reporter inhibitors, 697 retest, confirmation, B-cell NF-kB inhibitor project, cell-based, luminescence, single concentration; inhibition, % at 4 µM; shares compounds with 697 NFkB inh; hit rate 35% among 2,000; 697 B-cell NF-kB luciferase, 16 h; in the data active means inhibition mostly above about 28%, no sharp cut-off; inactive means mostly below about 22%
# CHOP UPR conf = activators of apoptotic CHOP UPR arm, confirmation, cell-based, CHO-CHOP luciferase reporter, single concentration | shares compounds with UPR CHOP act | CHO-CHOP cells, CHOP-luciferase reporter luminescence; percent of tunicamycin response, DMSO as zero | activation, % at 10 µM | hit rate 64% among 1,000; in the data active means activation above about 33%;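 further: 0% = DMSO wells and 100% = tunicamycin 10 µg/mL wells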
# XBP1 UPR conf = IRE1-XBP1 UPR arm activators, confirmation, cell-based, CHO-XBP1 luciferase reporter, luminescence, single concentration. shares compounds with UPR XBP1 act. activation, % at 20 µM. hit rate 63% among 1,000. AID 485299, 2010;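 active means reporter signal at least 30% of the positive control's activation in two or more of four replicate wells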;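 further: plate controls were DMSO negative control for no effect and tunicamycin 10 µg/mL positive control for full effect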
# Numbers without * were called inactive; i = inactive; . = no result given.
SMILES,697 NFkB inh,UPR XBP1 act,UPR CHOP act,CHOP inhibitor,Jurkat NFkB inh,Jurkat NFkB conf,CHOP UPR conf,others
CCOc1ccc2nc3cc(NCc4ccc(OC)cc4)ccc3c(N)c2c1,-29,4,71*,.,100*,15,1,
Cc1ccc2nc(-c3ccc(NC(=O)CN4C(=O)c5ccccc5C4=O)cc3)sc2c1,-97,10,3,26,-108,.,.,
Cc1cc(N2CCN(C)CC2)ccc1NC(=O)c1c2c(nc3ccccc13)CCN(Cc1ccccc1)C2,10,42*,15,-40,77*,11,.,XBP1 UPR conf=12
O=C(CSc1nnnn1-c1ccccc1)Nc1ccc(Cl)cn1,4,2,-3,-6,8,.,.,
COc1ccc(-c2nc(CS(=O)CC(=O)NC(C)CCc3ccccc3)c(C)o2)cc1OC (centres undefined),-3,-3,2,.,-8,.,.,
CCCCN(CC)C(=O)CSc1nc2c(sc(=S)n2-c2ccc(OCC)cc2)c(=O)[nH]1,.,.,.,-11,.,.,.,
COc1cccc(N=Nc2ccc(O)c3ncccc23)c1,-79,7,107*,.,70*,15,86*,
Cc1ccccc1C[n+]1cccc2ccccc21,-22,0,-2,.,13,.,.,
COC(=O)Nc1nc2ccc(C(=O)c3cccs3)cc2[nH]1,i,18,7,-1,45,.,.,697 NFkB conf=-107
COc1cc(/C=C2\CC(C(C)(C)C)C/C(=C\c3cc(OC)c(OC)c(OC)c3)C2=O)cc(OC)c1OC (centres undefined),-222,43*,126*,.,90*,-14,112*,XBP1 UPR conf=41*
CC(/C=C1\SC(=Nc2cccnc2)NC1=O)=C\c1ccccc1,13,4,1,27,7,.,.,
Cc1ccc(-c2cc(C(F)F)n3ncc(C(=O)N4CCc5ccccc54)c3n2)cc1,-46,47*,0,6,61*,47*,.,XBP1 UPR conf=126*
O=C(N/N=C/c1ccccn1)c1ccc(Cl)c(Cl)c1,3,1,208*,.,70*,-2,233*,
Cc1nc(Sc2nnnn2C)c2c3c(sc2n1)CCC3,-173,37*,4,-100,64*,53*,.,XBP1 UPR conf=9
COc1ccccc1-c1nc(-c2cccc(C)c2)no1,-284,-3,1,66,-212,-178,.,697 NFkB conf=-258
O=C(NCCNCCO)C1(C(F)(F)F)C/C(=C\CCO)CCCO1 (centres undefined),61*,-1,0,.,54*,83*,.,697 NFkB conf=58*
Oc1ccc2ccccc2c1N=Nc1ccccn1,-9,-4,48*,69,62*,52*,37*,
CN(C)CC(CCC(CN(C)C)C(O)(c1ccccc1)c1ccccc1)C(O)(c1ccccc1)c1ccccc1 (centres undefined),11,35*,77*,.,65*,15,84*,XBP1 UPR conf=43*
NC(=O)CSc1nc(N)c2c3c(sc2n1)CCCCC3,-6,4,2,6,-10,.,.,
COc1ccc(-c2coc3cc4oc(=O)c5ccccc5c4cc23)cc1F,-60,64*,1,5,73*,3,.,XBP1 UPR conf=23
O=C(Nc1ccc2c(c1)CCC2)c1ccccc1Br,-209,1,2,-1,-176,-103,.,
COc1ccc(N2CCN(C(=O)COC(=O)c3ccc(OC(F)F)cc3)CC2)cc1,7,0,-1,.,14,.,.,
CCCCCCCCCCn1c2c(c(=N)c3c1CCC3)CCC2,0,47*,77*,104*,82*,75*,70*,XBP1 UPR conf=44*
C=CCOn1c(=O)c(-c2ccc(F)cc2)[n+]([O-])c2ccccc21,-2,-2,0,.,1,.,.,
COc1cc(/C=N/NC(=S)Nc2cccc(C(=O)O)c2)ccc1O,38*,-4,-6,14,54*,50*,.,697 NFkB conf=38*
SMILES,697 NFkB inh,UPR XBP1 act,UPR CHOP act,CHOP inhibitor,Jurkat NFkB inh,Jurkat NFkB conf,CHOP UPR conf,others
COc1cc(/C=C/c2ccc3cccc(O)c3n2)cc(OC)c1OC,-182,77*,339*,.,97*,35,.,XBP1 UPR conf=1
CCc1ccc(-c2nc(CS(=O)CC(=O)NCc3ccco3)c(C)o2)cc1 (centres undefined),36*,-5,-3,.,51*,56*,.,697 NFkB conf=35*
Cc1cccc(N2CCN(C(=O)C3CCN(S(=O)(=O)c4cccc5cccnc45)CC3)CC2C)c1 (centres undefined),8,0,4,28,0,.,.,
COc1ccc(N=Nc2ccc(O)c3ncccc23)cc1,-122,11,153*,61,74*,-14,148*,
O=C(Nc1ccc(Cl)cn1)c1ccc2c(Cl)c3c(nc2c1)CCC3,-168,9,7,66,-157,-93,.,
CN(C)c1ccc(/C=N\Nc2ccccn2)cc1,-193,-4,7,.,-185,-60,.,
Cc1ccc(S(=O)(=O)Nc2cccc3ncccc23)s1,-156,-6,219*,.,83*,21,10,
Fc1ccccc1-c1nc(-c2ccccc2)no1,-272,-4,-2,64,-120,.,.,697 NFkB conf=-227
O=C(COC(=O)CNC(=O)c1ccccc1F)NC1CC1,9,0,1,.,-4,.,.,
CCc1ccc(NC(=O)C2C3CCC(O3)C2C(=O)O)cc1 (centres undefined),-15,5,2,.,-11,.,.,
COc1ccc(CC(=O)N2CCN(S(=O)(=O)c3cc(Cl)ccc3Cl)CC2)cc1,13,0,-1,.,-2,.,.,
CC1=Nc2ccccc2/C1=C\c1sc(Nc2ccc(C)cc2)nc1O,-22,33*,4,-33,53*,61*,.,XBP1 UPR conf=40*
Cc1[nH]nc2c1C1(CCN(C(=O)c3ccccc3)CC1)C(C#N)=C(N)O2,-42,-2,-1,-3,-1,.,.,
COc1cc(NC(=O)c2ccccc2)ccc1NC(=O)c1cc2ccccc2o1,-55,7,21,.,-1,.,.,
C#CCOCCOCCOCCNc1nc(N2CCN(C(=O)CCCCCCCCCCNC(=O)[C@H](CCCCN)n3cc(C[C@@H](C)CC)nn3)CC2)nc(N2CCN(C(=O)CCCCCCCCCCNC(=O)[C@@H]([C@H](C)O)n3cc(C)nn3)CC2)n1,-41,40*,29,.,91*,0,.,XBP1 UPR conf=1
C/C(=N\NC(=O)c1ccc(Cl)cc1)c1ccccn1,-123,2,407*,.,98*,-1,403*,
Cc1c(C(C)CCCO)oc(=O)c2c1Oc1c(C)c(C(C)C[C@H](C)O)oc(=O)c1C2 (some centres undefined),11,-2,2,.,-8,.,.,
